The record followed here is PubChem BioAssay.

Structures are written as SMILES. Activity calls are given as the source filed them.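 Rule for the calls, unless noted: active = viability at or under a set limit in both replicates, limit being median viability minus 3 SD (cut at about 48% in these data, passing the limit was not always enough); inconclusive = at or under the limit in just one replicate; inactive = at or above the limit in both replicates.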

Test [1] is described as follows: Her2 expression decrease, cell viability multiplex – SKBR3 breast tumor cells, AlphaScreen, ATP viability, primary screen (AID 461;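 active = Her2 level under about 52% in both replicate screens, with viability over 70% of control, limit read from the data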;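 for Her2 level: lower value means less Her2 protein in the cells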;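 for viability: percent of carrier control wells set as 100% viability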). The conditions noted are these: SKBR3 Her2 protein level, 18-24 h, measured here: SKBR3 viability, ATP luminescence, at 10 µM.
The target of test [2] is Receptor tyrosine-protein kinase erbB-2 (Homo sapiens) (UniProt P04626). The description is as above. The conditions noted are these: 18-24 h, at 10 µM, stronger effect = lower value.
Receptor tyrosine-protein kinase erbB-2 (Homo sapiens), sequence (P04626 whole entry, looked up): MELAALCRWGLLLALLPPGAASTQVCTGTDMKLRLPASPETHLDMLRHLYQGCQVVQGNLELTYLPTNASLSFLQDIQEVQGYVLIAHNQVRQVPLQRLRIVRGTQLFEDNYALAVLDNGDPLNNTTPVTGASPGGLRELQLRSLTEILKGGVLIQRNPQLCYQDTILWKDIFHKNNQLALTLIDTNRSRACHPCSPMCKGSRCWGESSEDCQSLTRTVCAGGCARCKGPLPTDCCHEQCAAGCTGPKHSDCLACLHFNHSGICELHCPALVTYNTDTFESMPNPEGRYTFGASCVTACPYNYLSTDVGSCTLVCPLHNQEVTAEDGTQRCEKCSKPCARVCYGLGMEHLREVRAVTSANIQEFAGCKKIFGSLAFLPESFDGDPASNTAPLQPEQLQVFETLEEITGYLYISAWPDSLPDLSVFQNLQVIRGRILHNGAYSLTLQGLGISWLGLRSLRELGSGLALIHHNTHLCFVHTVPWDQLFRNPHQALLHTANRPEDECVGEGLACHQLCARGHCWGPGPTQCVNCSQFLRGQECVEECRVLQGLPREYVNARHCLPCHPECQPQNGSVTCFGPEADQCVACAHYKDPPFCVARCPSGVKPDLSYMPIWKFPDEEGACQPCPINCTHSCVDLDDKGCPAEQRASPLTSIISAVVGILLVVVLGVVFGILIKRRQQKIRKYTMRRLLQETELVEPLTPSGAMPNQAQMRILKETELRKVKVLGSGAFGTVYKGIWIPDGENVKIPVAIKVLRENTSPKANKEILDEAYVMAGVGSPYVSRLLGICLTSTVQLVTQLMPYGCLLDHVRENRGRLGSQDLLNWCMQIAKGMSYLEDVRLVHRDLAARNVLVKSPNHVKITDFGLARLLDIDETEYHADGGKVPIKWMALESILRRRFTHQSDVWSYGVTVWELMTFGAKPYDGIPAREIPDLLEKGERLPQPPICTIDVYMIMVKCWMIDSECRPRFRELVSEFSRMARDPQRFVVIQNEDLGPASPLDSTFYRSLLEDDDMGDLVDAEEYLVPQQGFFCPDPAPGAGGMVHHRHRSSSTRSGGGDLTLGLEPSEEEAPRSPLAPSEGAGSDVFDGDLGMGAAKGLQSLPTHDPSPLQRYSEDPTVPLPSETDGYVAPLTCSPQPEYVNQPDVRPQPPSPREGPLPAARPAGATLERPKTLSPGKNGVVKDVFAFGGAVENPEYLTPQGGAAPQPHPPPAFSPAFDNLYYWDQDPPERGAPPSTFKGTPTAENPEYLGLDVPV
Test [3] is described as follows: reduced viability of SK-BR-3 breast cancer cells – cell-based, 24 h, human, pilot screen (AID 572;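 active = viability at or below 10% of carrier control in both of two separate runs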;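 note: compound exposure lasted between 18 and 24 h rather than exactly 24 h; 100% = carrier-treated control wells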). The conditions noted are these: SK-BR-3 viability, CellTiter-Glo luminescence, at 10 µM, stronger effect = lower value. On the technique in general: Cellular ATP, detected with luciferase, serves as a proxy for viable cell number.
The nature of test [4]: HUVEC growth inhibition – cell-based, human, primary screen (AID 575;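 active = viability at or below 30% in both replicate assays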;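 note: 100% = median of untreated cell wells with 0.1% DMSO on each plate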). The conditions noted are these: HUVEC proliferation, CellTiter-Glo luminescence, 72 h; at 10 µM; stronger effect = lower value. The procedure, abridged:
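Test system: HUVEC primary cells. Quantity: 1250 endothelial cells in each well. Dosing: single-point 10 µM, DMSO 0.1% final. Incubation: 72 h treatment at 37 °C. Measured by: CTG luminescence. Control set: DMSO cell controls and MePR drug controls. Plate: collagen-coated 384-well format.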

Test [5] in a line: H69AR cell proliferation blockers – human, duplicate replicates, primary screen (AID 580).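 Note: 100% = mean luminescence of untreated wells and 0% = no signal.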 The conditions noted are these: H69AR lung tumor cells viability, ATP luminescence, 72 h; at 10 µM; stronger effect = lower value.
Test [6] in a line: MRP1 drug-resistance reversers in H69AR cells – cell-based, doxorubicin co-treatment, pilot screen (AID 601;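 active = viability loss from added drug above about 55%, and viability with drug at most 40%, in both replicates, limit read from the data, passing the limit was not always enough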). The conditions noted are these: CellTiter-Glo, 72 h, at 10 µM; for differential viability (reversal): stronger effect = higher value.
A short description of test [7]: yeast transport mutant growth inhibition pilot in 384-well plates, post-Golgi transport modulator project (AID 636; in the data active = inhibition above about 31%). The conditions noted are these: absorbance 615 nm, about 18 h, stronger effect = higher value.
A short description of test [8]: growth suppression of yeast trafficking mutant, preliminary HTS, modulators of trafficking downstream of Golgi apparatus project, 1536-format plate, OD 615 nm (AID 637; in the data active = inhibition above about 30%). The conditions noted are these: yeast transport mutant growth, absorbance 615 nm, 18 h; stronger effect = higher value.
Setting [9] is: H69AR cells + 2 uM doxorubicin, measured here: viability with 2 uM doxorubicin, stronger effect = lower value.
The mark [10] stands for this setting: H69AR cells, compound alone cytotoxicity.

Regarding `C=CCOc1ccc(/C=N/n2cncn2)cc1OC`, the viability in test [1] is 85%; in test [3] it was 85% (inactive); in test [4], 103% (inactive); in test [5] it was 94.6% (inactive); in test [6] (setting [9]), 86.2%; in test [6] (setting [10]) it was 94.6%. The Her2 level in test [2] is 112% (inactive). In addition, the differential viability (reversal) in test [6] (H69AR cells + 2 uM doxorubicin) was 8.46% (inactive). Also, the inhibition was 9.86% (inactive) in test [7] and 16.8% (inactive) in test [8].

`COc1ccc(-c2nnc(SCC(=O)c3cc(C)n(Cc4cccs4)c3C)o2)cc1`: the viability in test [1] was 99.5%; in test [3], 99.5% (inactive); in test [4] it was 90.9% (inactive); in test [5], 87.5% (inactive); in test [6] (setting [9]), 85.7%; in test [6] (setting [10]), 87.5%. Further, the Her2 level in test [2] was 114% (inactive). The differential viability (reversal) in test [6] (H69AR cells + 2 uM doxorubicin) is 1.84% (inactive). The values for the inhibition in test [7] and in test [8] were 2.6% (inactive) and 18.2% (inactive), respectively.

On to `COc1nc(OC)nc(N2CCC(C(=O)NC3CCCCCC3)CC2)n1`, for which the viability is 95.5% in test [1]; 95.5% (inactive) in test [3]; 104% (inactive) in test [4]; 105% (inactive) in test [5]; 100% in test [6] (setting [9]); 105% in test [6] (setting [10]). In addition, in test [2], the Her2 level was 102% (inactive). In addition, in test [6] (H69AR cells + 2 uM doxorubicin), the differential viability (reversal) was 4.45% (inactive). The inhibition in test [7] is 3.6% (inactive); in test [8], -2.3% (inactive).

`CC(C)CN(C(=O)COC(=O)Cc1n[nH]c(=O)c2ccccc12)C1CCS(=O)(=O)C1` (stereo not given): the viability in test [1] is 97.5%; in test [3], 97.5% (inactive); in test [4] it was 93.6% (inactive); in test [5], 90.1% (inactive); in test [6] (setting [9]), 85.7%; in test [6] (setting [10]) it was 90.1%. In addition, the Her2 level in test [2] was 98.5% (inactive). Moreover, in test [6] (H69AR cells + 2 uM doxorubicin), the differential viability (reversal) was 4.47% (inactive). Besides, the inhibition in test [7] is -3.12% (inactive); in test [8], -1.75% (inactive).

With `Cc1ccc(Cn2c(SCC(C)C)nc3c2c(=O)n(C)c(=O)n3C)cc1`, the viability in test [1] is 84.5%; in test [3] it was 84.5% (inactive); in test [4], 62.2% (inactive); in test [5], 77.5% (inactive); in test [6] (setting [9]), 90.1%; in test [6] (setting [10]) it was 77.5%. In addition, the Her2 level in test [2] is 75.5% (inactive). Besides, in test [6] (H69AR cells + 2 uM doxorubicin), the differential viability (reversal) was -12.6% (inactive). Further, the inhibition is -1.84% (inactive) in test [7] and 9.34% (inactive) in test [8].

Regarding `O=C(c1ccc(-c2ccccc2)cc1)N1CCN(c2ncccn2)CC1`, the viability is 91% in test [1]; 91% (inactive) in test [3]; 94.6% (inactive) in test [4]; 103% (inactive) in test [5]; 90.5% in test [6] (setting [9]); 103% in test [6] (setting [10]). Moreover, in test [2], the Her2 level was 96.5% (inactive). Also, in test [6] (H69AR cells + 2 uM doxorubicin), the differential viability (reversal) is 12.7% (inactive). The inhibition in test [7] was -9.32% (inactive); in test [8], 6.39% (inactive).

In the case of `COc1ccc(C(=O)Cn2c(N3CCCCC3)nc3c2c(=O)n(C)c(=O)n3C)cc1OC`, the viability in test [1] is 94%; in test [3], 94% (inactive); in test [4], 83.9% (inactive); in test [5] it was 92.7% (inactive); in test [6] (setting [9]), 99.1%; in test [6] (setting [10]), 92.7%. Moreover, in test [2], the Her2 level was 98.5% (inactive). In addition, the differential viability (reversal) in test [6] (H69AR cells + 2 uM doxorubicin) is -6.42% (inactive). Besides, the inhibition in test [7] is 1.18% (inactive); in test [8] it was -1.48% (inactive).

Regarding `CNC(=O)CC(C(=O)O)c1ccc(OCC(C)C)cc1` (stereo not given), the viability in test [1] is 90.5%; in test [3], 90.5% (inactive); in test [4], 84.4% (inactive); in test [5] it was 93.9% (inactive); in test [6] (setting [9]) it was 89.2%; in test [6] (setting [10]), 93.9%. Moreover, the Her2 level in test [2] is 102% (inactive). Besides, in test [6] (H69AR cells + 2 uM doxorubicin), the differential viability (reversal) was 4.75% (inactive). For the same molecule, the figures for the inhibition in test [7] and in test [8] were -2.11% (inactive) and 9.84% (inactive), respectively.

Consider `CSc1nc(NC(C)(C)C)nc(Oc2ccc(=O)[nH]n2)n1`, for which the viability in test [1] was 101%; in test [3], 101% (inactive); in test [4], 107% (inactive); in test [5], 92.1% (inactive); in test [6] (setting [9]), 91.7%; in test [6] (setting [10]) it was 92.1%. The Her2 level in test [2] is 93.5% (inactive). The differential viability (reversal) in test [6] (H69AR cells + 2 uM doxorubicin) was 0.405% (inactive). In addition, the inhibition in test [7] is -3.82% (inactive); in test [8], 2.46% (inactive).

`CCCS(=O)(=O)N1CCN(Cc2ccc(OCc3ccccc3)c(OC)c2)CC1`: the viability was 84.5% in test [1]; 84.5% (inactive) in test [3]; 105% (inactive) in test [4]; 87.8% (inactive) in test [5]; 93.1% in test [6] (setting [9]); 87.8% in test [6] (setting [10]). The Her2 level in test [2] is 114% (inactive). Moreover, the differential viability (reversal) in test [6] (H69AR cells + 2 uM doxorubicin) is -5.26% (inactive). In addition, the inhibition in test [7] is 4.19% (inactive); in test [8], 30.2% (active).

For the molecule `OC(CCN1CCOCC1)(c1ccc(Cl)cc1)C1CCCCC1` (stereo not given), the viability in test [1] was 82.5%; in test [3] it was 82.5% (inactive); in test [4] it was 99.6% (inactive); in test [5], 82% (inactive); in test [6] (setting [9]), 85.7%; in test [6] (setting [10]), 82%. Besides, the Her2 level in test [2] is 102% (inactive). Moreover, in test [6] (H69AR cells + 2 uM doxorubicin), the differential viability (reversal) was -3.7% (inactive). Moreover, the values for the inhibition in test [7] and in test [8] were -0.4% (inactive) and 21.5% (inactive), respectively.

Take `O=C(Nc1ccc2c(c1)OCCO2)c1ccco1`: the viability in test [1] was 83%; in test [3], 83% (inactive); in test [4], 78.7% (inactive); in test [5], 86.5% (inactive); in test [6] (setting [9]), 79.7%; in test [6] (setting [10]), 86.5%. For the same molecule, the Her2 level in test [2] was 106% (inactive). Moreover, in test [6] (H69AR cells + 2 uM doxorubicin), the differential viability (reversal) is 6.8% (inactive). Besides, the inhibition in test [7] is 2.47% (inactive); in test [8], -5.08% (inactive).

With `O=C(Nc1cccc2ccccc12)N1CCOCC1`, the viability in test [1] is 119%; in test [3], 119% (inactive); in test [4] it was 85.9% (inactive); in test [5] it was 90.5% (inactive); in test [6] (setting [9]), 98.9%; in test [6] (setting [10]), 90.5%. Moreover, the Her2 level in test [2] was 103% (inactive). Further, the differential viability (reversal) in test [6] (H69AR cells + 2 uM doxorubicin) was -8.41% (inactive). Further, the inhibition is -2.95% (inactive) in test [7] and 11.3% (inactive) in test [8].

As for `Cc1nc(NC2=NCN(CC3CCCO3)CN2)nc2ccccc12` (stereo not given), the viability is 98.5% in test [1]; 98.5% (inactive) in test [3]; 86.2% (inactive) in test [4]; 85.1% (inactive) in test [5]; 98.9% in test [6] (setting [9]); 85.1% in test [6] (setting [10]). Also, the Her2 level in test [2] was 83% (inactive). The differential viability (reversal) in test [6] (H69AR cells + 2 uM doxorubicin) was -13.8% (inactive). The inhibition is -5.07% (inactive) in test [7] and -3.81% (inactive) in test [8].

As to `CC1=C(C(=O)NCc2ccccc2)C(c2ccccc2OCC(N)=O)NC(=O)N1` (stereo not given), the viability is 93.5% in test [1]; 93.5% (inactive) in test [3]; 89.1% (inactive) in test [4]; 109% (inactive) in test [5]; 92.9% in test [6] (setting [9]); 109% in test [6] (setting [10]). Also, the Her2 level in test [2] was 77% (inactive). Besides, in test [6] (H69AR cells + 2 uM doxorubicin), the differential viability (reversal) is 15.9% (inactive). In addition, the results for the inhibition in test [7] and in test [8] were -4.13% (inactive) and 1.43% (inactive), respectively.

By viability is commonly meant a read-out of living cells in per cent, often relative to untreated cells. The term inhibition denotes the change of the read-out against control, counted positive when it falls.
